Test results published in PMC2874468 (Journal of the American Chemical Society, 2010).
pKi: −log10 of the molar value. Values joined by “and” are separate entries in the source; they are usually repeats but may differ in a detail not shown here. Equal values may be shown once.

Experiments:
A. aeolicus IspH = biological target: T1, A. aeolicus IspH (Aquifex aeolicus, UniProt O67625); experiment: IspH enzyme inhibition assay; format: biochemical
T1 sequence (O67625 1-289): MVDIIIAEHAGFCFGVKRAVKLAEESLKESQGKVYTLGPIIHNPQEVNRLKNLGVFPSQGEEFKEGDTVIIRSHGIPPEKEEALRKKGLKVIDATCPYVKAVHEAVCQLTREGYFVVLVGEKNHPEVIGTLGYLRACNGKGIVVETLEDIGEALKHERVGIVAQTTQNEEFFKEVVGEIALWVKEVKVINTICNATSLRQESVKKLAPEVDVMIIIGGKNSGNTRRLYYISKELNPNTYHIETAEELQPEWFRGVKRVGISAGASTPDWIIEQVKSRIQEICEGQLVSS
How it was run: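 Ni-NTA-purified recombinant enzyme expressed in E. coli BL-21(DE3). Cluster reconstituted anaerobically with DTT, elemental sulfur and FeCl3 until A410/A280 reached about 0.38. Run anaerobically at room temperature in pH 8.0 Tris·HCl/NaCl/5% glycerol with 0.4 mM dithionite, 2 mM methyl viologen and 72 nM enzyme, across varied HMBPP. Initial rates at 732 nm fitted to Michaelis-Menten.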

IspH = conditions: cited from earlier work
[1] = biological target: farnesyl diphosphate synthase; conditions: read-out: Ki, farnesyl diphosphate synthase inhibition; previous work ref 22; cited from earlier work

| Compound | activity in IspH inhibition (in words) (A. aeolicus IspH) | also measured |
| --- | --- | --- |
| C#CC(=O)O [propiolic acid] | poor activity | – |
| N#CCOP(=O)(O)OP(=O)(O)O [compound 15, Cyanomethyl diphosphate] | far less active than their acetylenic counterparts | – |
| C/C(=C\COP(=O)(O)OP(=O)(O)O)CO [HMBPP, E-4-hydroxy-3-methyl-but-2-enyl diphosphate] | – | Km (A. aeolicus IspH; read-out: KM for HMBPP, reconstituted A. aeolicus IspH, Michaelis-Menten fit): 5 µM and 7 µM |
| O=P(O)(O)OP(=O)(O)O [PPi] | – | IspH inhibition (weak inhibitors) (IspH): ~ 1 mM |
| O=P(O)(O)OP(=O)(O)OCc1ccc(Cl)nc1 [compound 29, (6-Chloropyridin-3-yl)-methyl-diphosphate] | lack of activity | – |
| Cc1ccc[n+](CC(O)(P(=O)([O-])O)P(=O)(O)O)c1 (stereo not shown) [compound 18] | – | pKi [1]: ~7.70 |
| N#CCCOP(=O)(O)OP(=O)(O)O [compound 16, 2-Cyanoethyl diphosphate] | far less active than their acetylenic counterparts | – |
